Data: ChEMBL document CHEMBL1139875, “Discovery of 4-aminobutyric acid derivatives possessing anticonvulsant and antinociceptive activities: a hybrid pharmacophore approach” (2007)
Calls of active or inactive are those of the source. The calls are words filed in the database; no cut-off is given here.

How the values were obtained:
Mus musculus [1] = assay: Anticonvulsant activity in Swiss Albino mouse at 300 mg/kg, ip after 0.5 hr by MES test; format: functional, organism-based; design: dose 300 mg/kg
Outline: (§1)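 Mice (Swiss, 20-25 g) given i.p. doses of 30, 100 and 300 mg/kg under ADD program protocols, three per group, examined at 0.5 and 4 h in MES, scPTZ, scSTY or scPIC seizure tests. Value is the minimum dose protecting half or more of the mice.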

Mus musculus [2] = assay: Anticonvulsant activity in Swiss Albino mouse at 300 mg/kg, ip after 4 hrs by MES test; format: functional, organism-based; design: dose 300 mg/kg; outline: as §1
Mus musculus [3] = assay: Anticonvulsant activity in Swiss Albino mouse at 300 mg/kg, ip after 0.5 hr by scPTZ test; format: functional, organism-based; design: dose 300 mg/kg; outline: as §1
Mus musculus [4] = assay: Anticonvulsant activity in Swiss Albino mouse at 300 mg/kg, ip after 0.5 hr by scSTY test; format: functional, organism-based; design: dose 300 mg/kg; outline: as §1
Mus musculus [5] = assay: Anticonvulsant activity in Swiss Albino mouse at 300 mg/kg, ip after 4 hrs by scSTY test; format: functional, organism-based; design: dose 300 mg/kg; outline: as §1
Mus musculus [6] = assay: Anticonvulsant activity in Swiss Albino mouse at 300 mg/kg, ip after 0.5 hr by scPIC test; format: functional, organism-based; design: dose 300 mg/kg; outline: as §1
Mus musculus [7] = assay: Anticonvulsant activity in Swiss Albino mouse at 300 mg/kg, ip after 4 hrs by scPIC test; format: functional, organism-based; design: dose 300 mg/kg; outline: as §1
Mus musculus [8] = assay: Neurotoxicity in Swiss Albino mouse at 300 mg/kg, ip after 0.5 hr by rotarod test; format: functional, organism-based; design: dose 300 mg/kg
Outline: (§2)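 Swiss mice (20-25 g) are trained on an accelerating rotorod (10 rpm, 3.2 cm rod), then injected i.p. at 30, 100 or 300 mg/kg, with three per group. Neurotoxicity means failure to keep equilibrium for at least 1 min in each of three trials, checked at 0.5 and 4 h. The value reported is the minimum dose affecting half or more of the mice.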

Mus musculus [9] = assay: Neurotoxicity in Swiss Albino mouse at 300 mg/kg, ip after 4 hrs by rotarod test; format: functional, organism-based; design: dose 300 mg/kg; outline: as §2
Mus musculus [10] = assay: Analgesic activity in Swiss Albino mouse assessed as number of acetic acid-induced writhing per 30 min after 100 mg/kg, ip; format: functional; details: route intraperitoneal
Outline: (§3)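 Mice in groups of six dosed i.p. at 100 mg/kg, controls receiving 30% v/v PEG 400 in water. Writhing induced by i.p. 0.1 mL of 3% v/v acetic acid 1 h after drug. Writhes (abdominal stretch with at least one hind limb extended) counted over 30 min; % inhibition calculated. Mean ± SEM, Student's t test.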

Mus musculus [11] = assay: Analgesic activity in Swiss Albino mouse assessed as inhibition of acetic acid-induced writhing responses at 100 mg/kg, ip; format: functional; details: route intraperitoneal; outline: as §3
Rattus norvegicus [12] = assay: Effect on spontaneous pain in Sprague-Dawley rat SNL model assessed as duration of paw withdrawal at 100 mg/kg, ip after 0.5 hr; format: functional; details: route intraperitoneal
Outline: (§4)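 Rats underwent left L5 spinal nerve ligation (Kim and Chung) under i.p. pentobarbital (65 mg/kg). Spontaneous pain is recorded for 5 min after 10 min acclimatization, as cumulative duration the ipsilateral paw is lifted, excluding locomotor lifts. Dosing is 100 mg/kg i.p. in 30% v/v PEG 400/water, with testing at 0.5–2.5 h. Four rats, mean ± SEM versus predrug, one-way ANOVA with Bonferroni.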

Rattus norvegicus [13] = assay: Effect on spontaneous pain in Sprague-Dawley rat SNL model assessed as duration of paw withdrawal at 100 mg/kg, ip after 1 hr; format: functional; details: route intraperitoneal; outline: as §4
Rattus norvegicus [14] = assay: Effect on spontaneous pain in Sprague-Dawley rat SNL model assessed as duration of paw withdrawal at 100 mg/kg, ip after 1.5 hrs; format: functional; details: route intraperitoneal; outline: as §4
Rattus norvegicus [15] = assay: Effect on spontaneous pain in Sprague-Dawley rat SNL model assessed as duration of paw withdrawal at 100 mg/kg, ip after 2 hrs; format: functional; details: route intraperitoneal; outline: as §4
Rattus norvegicus [16] = assay: Effect on spontaneous pain in Sprague-Dawley rat SNL model assessed as duration of paw withdrawal at 100 mg/kg, ip after 2.5 hrs; format: functional; details: route intraperitoneal; outline: as §4
Rattus norvegicus [17] = assay: Antihyperalgesic effects in Sprague-Dawley rat SNL model assessed as duration of paw withdrawal at 100 mg/kg, ip after 0.5 hr, ip; format: functional; details: route intraperitoneal
Outline: (§5)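 L5 SNL rats (n = 4), dosed 100 mg/kg i.p. (vehicle 30% v/v PEG 400 in water). Pin-prick to midplantar ipsilateral left hindpaw; withdrawal duration, mean of three responses; ≥2 s defined abnormal. Mean ± SEM; one-way ANOVA with Bonferroni versus predrug.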

Rattus norvegicus [18] = assay: Antihyperalgesic effects in Sprague-Dawley rat SNL model assessed as duration of paw withdrawal at 100 mg/kg, ip after 1 hr, ip; format: functional; details: route intraperitoneal; outline: as §5
Rattus norvegicus [19] = assay: Antihyperalgesic effects in Sprague-Dawley rat SNL model assessed as duration of paw withdrawal at 100 mg/kg, ip after 1.5 hrs, ip; format: functional; details: route intraperitoneal; outline: as §5
Rattus norvegicus [20] = assay: Antihyperalgesic effects in Sprague-Dawley rat SNL model assessed as duration of paw withdrawal at 100 mg/kg, ip after 2 hrs, ip; format: functional; details: route intraperitoneal; outline: as §5
Rattus norvegicus [21] = assay: Antihyperalgesic effects in Sprague-Dawley rat SNL model assessed as duration of paw withdrawal at 100 mg/kg, ip after 2.5 hrs, ip; format: functional; details: route intraperitoneal; outline: as §5
Rattus norvegicus [22] = assay: Effect on spontaneous pain in Sprague-Dawley rat CCI model assessed as duration of paw withdrawal at 100 mg/kg, ip after 0.5 hr; format: functional; details: route intraperitoneal
Outline: (§6)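 CCI rats (n = 4) dosed 100 mg/kg i.p. (vehicle 30% v/v PEG 400 in water). After 10 min acclimatization in a cage 5 cm above ground, cumulative time the ipsilateral paw was held off the floor over 5 min recorded, excluding locomotion lifts. Mean ± SEM; ANOVA/Bonferroni versus predrug.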

Rattus norvegicus [23] = assay: Effect on spontaneous pain in Sprague-Dawley rat CCI model assessed as duration of paw withdrawal at 100 mg/kg, ip after 1 hr; format: functional; details: route intraperitoneal; outline: as §6
Rattus norvegicus [24] = assay: Effect on spontaneous pain in Sprague-Dawley rat CCI model assessed as duration of paw withdrawal at 100 mg/kg, ip after 1.5 hrs; format: functional; details: route intraperitoneal
Outline: (§7)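 Unilateral CCI of sciatic nerve (Bennett and Xie) in Sprague-Dawley rats under i.p. pentobarbital sodium (65 mg/kg). Spontaneous pain is scored over 5 min after 10 min acclimatization, as cumulative time the ipsilateral paw is held off the floor. Paw lifts from locomotion or repositioning are excluded. Drug is given at 100 mg/kg i.p. with 30% v/v PEG 400 vehicle. Mean ± SEM, n = 4, compared with predrug by ANOVA/Bonferroni.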

Rattus norvegicus [25] = assay: Effect on spontaneous pain in Sprague-Dawley rat CCI model assessed as duration of paw withdrawal at 100 mg/kg, ip after 2 hrs; format: functional; details: route intraperitoneal; outline: as §7
Rattus norvegicus [26] = assay: Anti-dynamic allodynia effect in Sprague-Dawley rat SNL model assessed as latency to paw withdrawal 100 mg/kg, ip after 0.5 hr; format: functional; details: route intraperitoneal
Outline: (§8)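 Left L5 spinal nerve ligation rats, tested preoperatively and 9 days postoperatively, then given 100 mg/kg i.p. (vehicle 30% v/v PEG 400 in water). After 10 min acclimatization, plantar surface of affected paw stroked mildly with a cotton-bud; paw lift response recorded. n = 4; retested 0.5-2.5 h post-dose.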

Rattus norvegicus [27] = assay: Anti-dynamic allodynia effect in Sprague-Dawley rat SNL model assessed as latency to paw withdrawal 100 mg/kg, ip after 1 hr; format: functional; details: route intraperitoneal; outline: as §8
Rattus norvegicus [28] = assay: Anti-dynamic allodynia effect in Sprague-Dawley rat SNL model assessed as latency to paw withdrawal 100 mg/kg, ip after 1.5 hrs; format: functional; details: route intraperitoneal; outline: as §8
Rattus norvegicus [29] = assay: Anti-dynamic allodynia effect in Sprague-Dawley rat SNL model assessed as latency to paw withdrawal 100 mg/kg, ip after 2 hrs; format: functional; details: route intraperitoneal; outline: as §8
Rattus norvegicus [30] = assay: Anti-dynamic allodynia effect in Sprague-Dawley rat SNL model assessed as latency to paw withdrawal 100 mg/kg, ip after 2.5 hrs; format: functional; details: route intraperitoneal; outline: as §8
Rattus norvegicus [31] = assay: Effect on spontaneous pain in Sprague-Dawley rat CCI model assessed as duration of paw withdrawal at 100 mg/kg, ip after 2.5 hrs; format: functional; details: route intraperitoneal; outline: as §7

## CC(=O)Oc1ccccc1C(=O)O [ASPIRIN]
Mus musculus [1]
  Activity: inactive
Mus musculus [2]
  Activity: inactive
Mus musculus [3]
  Activity: inactive
Mus musculus [4]
  Activity: inactive
Mus musculus [5]
  Activity: inactive
Mus musculus [6]
  Activity: inactive
Mus musculus [7]
  Activity: inactive
Mus musculus [8]
  Activity: inactive
Mus musculus [9]
  Activity: inactive
Mus musculus [10]
  Activity: 5.7
Mus musculus [11]
  inhibition in vivo at 100 mg/kg: 97%

## O=C(O)CCCNC(=O)NN=C(c1ccccc1)c1ccccc1
Mus musculus [1]
  Activity: Active
Mus musculus [2]
  Activity: inactive
Mus musculus [3]
  Activity: inactive
Mus musculus [4]
  Activity: Active
Mus musculus [5]
  Activity: Active
Mus musculus [6]
  Activity: Active
Mus musculus [7]
  Activity: Active
Mus musculus [8]
  Activity: Active
Mus musculus [9]
  Activity: inactive
Mus musculus [10]
  Activity: 13.3
Mus musculus [11]
  inhibition in vivo at 100 mg/kg: 93%
Rattus norvegicus [12]
  Activity: 15.1 s
Rattus norvegicus [13]
  Activity: 18.5 s
Rattus norvegicus [14]
  Activity: 13.4 s
Rattus norvegicus [15]
  Activity: 10.9 s
Rattus norvegicus [16]
  Activity: 8.8 s
Rattus norvegicus [17]
  Activity: 18.4 s
Rattus norvegicus [18]
  Activity: 19.9 s
Rattus norvegicus [19]
  Activity: 18.5 s
Rattus norvegicus [20]
  Activity: 13.7 s
Rattus norvegicus [21]
  Activity: 15 s

## O=C(O)CCCNC(=O)N/N=C/c1ccc([N+](=O)[O-])cc1
Mus musculus [1]
  Activity: inactive
Mus musculus [2]
  Activity: inactive
Mus musculus [3]
  Activity: inactive
Mus musculus [4]
  Activity: inactive
Mus musculus [5]
  Activity: inactive
Mus musculus [6]
  Activity: inactive
Mus musculus [7]
  Activity: inactive
Mus musculus [8]
  Activity: Active
Mus musculus [9]
  Activity: inactive
Mus musculus [10]
  Activity: 18.7
Mus musculus [11]
  inhibition in vivo at 100 mg/kg: 90%
Rattus norvegicus [22]
  Activity: 10.2 s
Rattus norvegicus [23]
  Activity: 9.2 s
Rattus norvegicus [24]
  Activity: 13.6 s
Rattus norvegicus [25]
  Activity: 11.3 s
Rattus norvegicus [26]
  Activity: 14.5 s
Rattus norvegicus [27]
  Activity: 4.3 s
Rattus norvegicus [28]
  Activity: 1.5 s
Rattus norvegicus [29]
  Activity: 1.8 s
Rattus norvegicus [30]
  Activity: 1.34 s
Rattus norvegicus [31]
  Activity: 17.2 s
